Experiment [1] relates to Mycobacterium tuberculosis. Kind of experiment: Inhibition of Mycobacterium tuberculosis His6-tagged InhA expressed in Escherichia coli BL21 using 2-trans-dodecenoyl-CoA as substrate assessed as conversion of NADH to NAD+ at 50 uM relative to control. The essentials:
(§1)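 Triplicate NADH-dependent reduction of the substrate analogue 2-trans-dodecenoyl-CoA by InhA, with NADH oxidation to NAD+ followed as the fall in absorbance at 340 nm. Percent inhibition was screened at 50 µM, or at 10 µM where solubility limited. IC50 came from 4-parameter curve fits of at least six concentrations.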

Experiment [2] relates to Mycobacterium tuberculosis. Kind of experiment: Antimycobacterial activity against Mycobacterium tuberculosis H37Rv after 21 days by microbroth dilution method. The class given is functional. (In general: Dilution methods test growth across graded concentrations, often in twofold steps.)
Experiment [3] concerns Mycobacterium tuberculosis. Kind of experiment: Inhibition of Mycobacterium tuberculosis His6-tagged InhA expressed in Escherichia coli BL21 using 2-trans-dodecenoyl-CoA as substrate assessed as conversion of NADH to NAD+ at 10 uM relative to control. The essentials:
as §1

Experiment [4] is described as follows: Inhibition of Mycobacterium tuberculosis His6-tagged InhA expressed in Escherichia coli BL21 using 2-trans-dodecenoyl-CoA as substrate assessed as conversion of NADH to NAD+. Put shortly:
as §1

Experiment [5] has as its system Mycobacterium tuberculosis. Kind of experiment: Antimycobacterial activity against Mycobacterium tuberculosis by CFU counting method. The class given is functional.
For experiment [6], the system named is Mycobacterium tuberculosis. Kind of experiment: Antimycobacterial activity against Mycobacterium tuberculosis H37Rv after 21 days by microbroth dilution method in presence of 7.5 ug/ml efflux pump inhibitor CCCP. The class given is functional. The note with it: 504 h.
Experiment [7] relates to Mycobacterium tuberculosis. Kind of experiment: Ratio of MIC for Mycobacterium tuberculosis H37Rv in absence of verapamil to MIC for Mycobacterium tuberculosis H37Rv in presence of verapamil. The class given is functional.
Experiment [8] deals with Mycobacterium tuberculosis. Kind of experiment: Antimycobacterial activity against Mycobacterium tuberculosis H37Rv after 21 days by microbroth dilution method in presence of 40 ug/ml efflux pump inhibitor verapamil. The class given is functional. The settings on record: 504 h.
The subject of experiment [9] is Mycobacterium tuberculosis. Kind of experiment: Antimycobacterial activity against Mycobacterium tuberculosis by Alamar blue assay. The class given is functional.
For experiment [10], the system named is Mycobacterium tuberculosis. Kind of experiment: Ratio of MIC for Mycobacterium tuberculosis H37Rv in absence of CCCP to MIC for Mycobacterium tuberculosis H37Rv in presence of CCCP. The class given is functional.
For experiment [11], the system named is Mycobacterium tuberculosis. Kind of experiment: Antimycobacterial activity against Mycobacterium tuberculosis H37Rv after 21 days by microbroth dilution method in presence of 3 ug/ml efflux pump inhibitor reserpine. The class given is functional. The note with it: 504 h.
Experiment [12] has as its system Mycobacterium tuberculosis. Kind of experiment: Ratio of MIC for Mycobacterium tuberculosis H37Rv in absence of reserpine to MIC for Mycobacterium tuberculosis H37Rv in presence of reserpine. The class given is functional.
Experiment [13] deals with Mycobacterium tuberculosis. Kind of experiment: Inhibition of Mycobacterium tuberculosis His6-tagged InhA expressed in Escherichia coli BL21 using 2-trans-dodecenoyl-CoA as substrate assessed as conversion of NADH to NAD+ at 250 nM relative to control. The essentials:
(§2)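 Chirally separated enantiomers were tested for InhA inhibition at 5 µM or 250 nM, run in triplicate. The assay used 2-trans-dodecenoyl-CoA substrate and NADH, read as the decrease in absorbance at 340 nm from NADH oxidation to NAD+. IC50 came from 4-parameter fits of at least six points.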

Experiment [14] relates to Mycobacterium tuberculosis. Kind of experiment: Inhibition of Mycobacterium tuberculosis His6-tagged InhA expressed in Escherichia coli BL21 using 2-trans-dodecenoyl-CoA as substrate assessed as conversion of NADH to NAD+ at 5 uM relative to control. Put shortly:
as §2

Setting [15] is: Mycobacterium tuberculosis, H37Rv, 504 h, read-out: MIC.

≈ marks a conversion by molar mass, not a printed value.

Consider `O=C(Nc1ccccc1)N1CCN(C2c3ccccc3-c3ccccc32)CC1`, for which the figures for the inhibition in experiment [1] and in experiment [3] were 84% and 79%, respectively. In experiment [2] (setting [15]), the MIC (as a rule, the lowest concentration found to suppress growth) is over 27.1 µM. Also, the IC50 (commonly the concentration that inhibits the measured activity by half) in experiment [4] was determined as 1.18 µM.
With `O=C(c1ccc2[nH]ccc2c1)N1CCN(C2c3ccccc3-c3ccccc32)CC1`, the MIC in experiment [5] was over 125 µM; in experiment [6], under 12.7 µM; in experiment [8], under 12.7 µM; in experiment [2] (setting [15]) it was 50.1 µM (≈ 19.7 µg/mL); in [9] it was over 125 µM; in [11] it was 25.4 µM. Moreover, the Ratio in experiment [7] and in experiment [10] was over 4 throughout. In addition, the inhibition – broadly, the percentage by which the read-out fell short of the control – in experiment [1] was 87%; in experiment [3] it was 81%. In addition, the IC50 in [4] came out at 0.86 µM.
As to `O=C(c1ccccc1)N1CCN(C2c3ccccc3-c3ccccc32)CC1`, the MIC was under 3.5 µM in experiment [6], 56.5 µM in experiment [8], 14.1 µM (≈ 5 µg/mL) in experiment [2] (setting [15]) and 56.5 µM in experiment [11]. The inhibition in experiment [1] and in experiment [3] was 94% throughout. Besides, the IC50 in [4] amounted to 0.49 µM. The Ratio in experiment [10] is over 5.
Turning to `O=S(=O)(c1ccccc1)N1CCN(C2c3ccccc3-c3ccccc32)CC1`, the inhibition in experiment [1] was found to be 12%. The MIC in [2] (setting [15]) is over 25.6 µM.
In the case of `c1ccc2c(c1)-c1ccccc1C2N1CCNCC1`, in [1], the inhibition came to 7%. Also, in experiment [2] (setting [15]), the minimal inhibitory concentration (MIC) is over 39.9 µM.
With `CCCCC(=O)N1CCN(C2c3ccccc3-c3ccccc32)CC1`, the inhibition is 75% in [1] and 45% in experiment [3]. Also, the MIC in experiment [2] (setting [15]) came to 29.9 µM (≈ 10 µg/mL).
For the compound `CCCCCCCCC(=O)N1CCN(C2c3ccccc3-c3ccccc32)CC1`, the figures for the inhibition in experiment [1] and in experiment [3] were 47% and 22%, respectively. In addition, the MIC in experiment [2] (setting [15]) worked out at 12.8 µM (≈ 5 µg/mL).
As for `S=C(c1ccccc1)N1CCN(C2c3ccccc3-c3ccccc32)CC1`, in [1], the inhibition came out at 31%. In [2] (setting [15]), the MIC stood at 13.5 µM (≈ 5 µg/mL).
For the compound `S=C(Nc1ccccc1)N1CCN(C2c3ccccc3-c3ccccc32)CC1`, the inhibition in [1] amounted to 57%; in experiment [3], 32%. Besides, in experiment [2] (setting [15]), the MIC was over 25.9 µM.
As for `CCCCNC(=O)N1CCN(C2c3ccccc3-c3ccccc32)CC1`, the results for the inhibition in experiment [1] and in experiment [3] were 68% and 42%, respectively. In experiment [2] (setting [15]), the MIC worked out at 14.3 µM (≈ 5 µg/mL).
Turning to `CCCCCCCCNC(=O)N1CCN(C2c3ccccc3-c3ccccc32)CC1`, the inhibition in experiment [1] was 34%. Further, the MIC in experiment [2] (setting [15]) was over 24.7 µM.
Turning to `O=C(Nc1ccc([N+](=O)[O-])cc1)N1CCN(C2c3ccccc3-c3ccccc32)CC1`, the inhibition in experiment [1] came out at 33%. Further, the MIC in [2] (setting [15]) is 12.1 µM (≈ 5.02 µg/mL).
Take `O=C(c1ccccc1)N1CCC(C2c3ccccc3-c3ccccc32)CC1`: the inhibition in experiment [1] came out at 93%; in experiment [3] it was 88%. Further, the MIC in experiment [2] (setting [15]) amounted to 28.3 µM (≈ 10 µg/mL). Moreover, the IC50 in [4] was found to be 0.94 µM.
`O=C1CN(C2c3ccccc3-c3ccccc32)CCN1C(=O)c1ccccc1`: in [1], the inhibition worked out at 26%. Also, the MIC in [2] (setting [15]) is over 27.1 µM.
For `[O-][S+](c1ccccc1)N1CCN(C2c3ccccc3-c3ccccc32)CC1` (racemic), the inhibition in experiment [1] was 14%. Besides, the MIC in [2] (setting [15]) was over 26.7 µM.
In the case of `CP(=O)(c1ccccc1)N1CCN(C2c3ccccc3-c3ccccc32)CC1` (racemic), in experiment [1], the inhibition came out at 17%. Also, in experiment [2] (setting [15]), the minimal inhibitory concentration (MIC) was over 24.7 µM.
On to `COP(=O)(c1ccccc1)N1CCN(C2c3ccccc3-c3ccccc32)CC1` (racemic), for which the inhibition in experiment [1] worked out at 17%. The minimum inhibitory concentration (MIC) in experiment [2] (setting [15]) is over 25.7 µM.
With `CCCCCCc1ccc2c(c1)C(N1CCN(C(=O)c3ccccc3)CC1)c1ccccc1-2` (racemic), the inhibition in [1] was found to be 48%; in [3], 45%. Moreover, the MIC in [2] (setting [15]) was 22.8 µM (≈ 10 µg/mL).
Taken in the same sequence, the figures for `CCCCCCCCc1ccc2c(c1)C(N1CCN(C(=O)c3ccccc3)CC1)c1ccccc1-2` (racemic) were 54%, 27% and over 21.4 µM.
On to `CCCCCCc1ccc2c(c1)-c1ccccc1C2N1CCN(C(=O)c2ccccc2)CC1` (racemic), for which the inhibition was determined as 60% in experiment [1] and 52% in [3]. Also, the MIC in experiment [2] (setting [15]) stood at 22.8 µM (≈ 10 µg/mL). Further, in experiment [4], the IC50 was 1 µM.
As for `COc1ccc2c(c1)-c1ccccc1C2N1CCN(C(=O)c2ccccc2)CC1` (racemic) [listing 1 of 2 here], the MIC in [2] (setting [15]) stood at 26 µM (≈ 10 µg/mL). Moreover, the IC50 in experiment [4] is 2.69 µM.
As to `CCCOc1ccc2c(c1)-c1ccccc1C2N1CCN(C(=O)c2ccccc2)CC1` (racemic), the inhibition in experiment [1] was determined as 91%; in experiment [3], 84%. For the same compound, the MIC in experiment [2] (setting [15]) came out at 24.2 µM (≈ 9.98 µg/mL). Moreover, the IC50 in [4] amounted to 1.01 µM.
Turning to `CCCCCCOc1ccc2c(c1)-c1ccccc1C2N1CCN(C(=O)c2ccccc2)CC1` (racemic) [listing 1 of 2 here], the MIC in [2] (setting [15]) is 22 µM (≈ 10 µg/mL). For the same compound, the IC50 in experiment [4] stood at 0.2 µM.
In the case of `CCCOc1ccc2c(c1)C(N1CCN(C(=O)c3ccccc3)CC1)c1ccccc1-2` (racemic), the figures for the inhibition in [1] and in experiment [3] were 88% and 83%, respectively. Further, the MIC in experiment [2] (setting [15]) is over 24.2 µM. Further, the IC50 in experiment [4] was determined as 1.3 µM.
Taken in the same sequence, the figures for `O=C(c1ccccc1)N1CCN(C2c3ccccc3-c3cc(OCc4ccccc4)ccc32)CC1` (racemic) were 63%, 57%, over 21.7 µM and 1 µM.
In the case of `CCCCCCOc1ccc2c(c1)-c1ccccc1C2C1CCN(C(=O)c2ccccc2)CC1` (racemic), the Ratio came to 2 in experiment [7] and 4 in [12]. Also, the inhibition stood at 64% in experiment [1] and 71% in experiment [3]. Further, the MIC in experiment [8] came to 44.1 µM; in experiment [2] (setting [15]) it was 88.2 µM (≈ 40 µg/mL); in experiment [11] it was 22.1 µM. Besides, the IC50 in [4] came to 1.05 µM.
Turning to `CCCCCCOc1ccc2c(c1)-c1ccccc1C2N1CCN(C(=O)c2ccccc2)CC1` (racemic) [listing 2 of 2 here], the inhibition in experiment [1] came to 79%; in [3] it was 70%; in experiment [13] it was 53%.
For the compound `COc1ccc2c(c1)-c1ccccc1C2N1CCN(C(=O)c2ccccc2)CC1` (racemic) [listing 2 of 2 here], the inhibition in [1] was determined as 92%; in experiment [3], 74%; in experiment [14] it was 60%.
In experiment [2], `CCCCCCOc1ccc2c(c1)-c1ccccc1C2N1CCN(C(=O)c2ccccc2)CC1` (single isomer, unassigned) [listing 1 of 2 here] yielded an MIC of over 22 µM.
Regarding `CCCCCCOc1ccc2c(c1)-c1ccccc1C2N1CCN(C(=O)c2ccccc2)CC1` (single isomer, unassigned) [listing 2 of 2 here], in experiment [13], the inhibition turned out to be 0%.
`COc1ccc2c(c1)-c1ccccc1C2N1CCN(C(=O)c2ccccc2)CC1` (single isomer, unassigned; enantiomer 1) [listing 1 of 2 here] registered an MIC in experiment [2] of over 26 µM.
In the case of `COc1ccc2c(c1)-c1ccccc1C2N1CCN(C(=O)c2ccccc2)CC1` (single isomer, unassigned; enantiomer 1) [listing 2 of 2 here], in experiment [14], the inhibition worked out at 11%.
In the case of `CCCCCCOc1ccc2c(c1)-c1ccccc1C2N1CCN(C(=O)c2ccccc2)CC1` (single isomer, unassigned; enantiomer 2) [listing 1 of 2 here], the MIC is under 2.7 µM in [6], 11 µM in experiment [8], 11 µM (≈ 5 µg/mL) in experiment [2] and under 2.7 µM in [11]. The Ratio in [12] and in experiment [10] was over 4 throughout. Besides, the IC50 in experiment [4] was 0.102 µM.
Consider `CCCCCCOc1ccc2c(c1)-c1ccccc1C2N1CCN(C(=O)c2ccccc2)CC1` (single isomer, unassigned; enantiomer 2) [listing 2 of 2 here], for which the inhibition in experiment [13] stood at 71%.
Regarding `COc1ccc2c(c1)-c1ccccc1C2N1CCN(C(=O)c2ccccc2)CC1` (stereo in doubt; 31b) [listing 1 of 2 here], the IC50 in experiment [4] is 2.07 µM.
In the case of `COc1ccc2c(c1)-c1ccccc1C2N1CCN(C(=O)c2ccccc2)CC1` (stereo in doubt; 31b) [listing 2 of 2 here], the inhibition in [14] turned out to be 68%.
As to `NNC(=O)c1ccncc1` [ISONIAZID], in experiment [2] (setting [15]), the MIC was 0.4 µM (≈ 0.0549 µg/mL).

Source of the values: ChEMBL document CHEMBL3608306, “Design, synthesis and evaluation of new GEQ derivatives as inhibitors of InhA enzyme and Mycobacterium tuberculosis growth” (Eur J Med Chem, 2015).
